Results taken from ChEMBL document CHEMBL1821590, “Novel dihydropyrimidines and its pyrazole derivatives: synthesis and pharmacological screening” (Eur J Med Chem, 2011).
In brackets after ≈: the same amount, converted by molar mass.

Tests used:
Type in all cases: functional
[1] = system: Bacillus subtilis; assay: Antimicrobial activity against Bacillus subtilis at 100 ug/ml by agar plate diffusion technique; conditions: read-out: IZ
Procedure, shortened: (§1)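 Agar plate diffusion against E. coli, P. aeruginosa, S. aureus and B. subtilis, with compounds at 25, 50 and 100 µg/mL. Streptomycin as standard.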

[2] = Antioxidant activity assessed as nitric oxide radical scavenging activity after 150 mins
Procedure, shortened: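 10 mM sodium nitroprusside (4 mL), PBS pH 7.4 (1 mL) and sample or ascorbic acid in DMSO (1 mL, 12.5–100 µg/mL), incubated 150 min at 25 °C. Nitrite detected with sulphanilic acid (5 min) then naphthylethylenediamine (30 min, diffused light). Read at […]. Triplicate. % inhibition = [1 − (Vt/Vc)] × 100. IC50 derived from it.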

[3] = system: Pseudomonas aeruginosa; assay: Antimicrobial activity against Pseudomonas aeruginosa at 25 ug/ml by agar plate diffusion technique; conditions: read-out: IZ; procedure, shortened: as §1
[4] = system: Staphylococcus aureus; assay: Antimicrobial activity against Staphylococcus aureus at 25 ug/ml by agar plate diffusion technique; conditions: read-out: IZ; procedure, shortened: as §1
[5] = system: Metaphire posthuma; assay: Anthelmintic activity against Pheretima posthuma assessed as time taken for complete parasite paralysis at 0.5% w/v
Procedure, shortened: (§2)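 Earthworms (Pheretima posthuma) exposed to test solutions at 0.1, 0.2 and 0.5% w/v; time in minutes to complete paralysis (worms motionless) recorded. Albendazole as standard. Mean of three determinations ± S.D.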

[6] = system: Escherichia coli; assay: Antimicrobial activity against Escherichia coli at 100 ug/ml by agar plate diffusion technique; conditions: read-out: IZ; procedure, shortened: as §1
[7] = system: Bacillus subtilis; assay: Antimicrobial activity against Bacillus subtilis at 50 ug/ml by agar plate diffusion technique; conditions: read-out: IZ; procedure, shortened: as §1
[8] = system: Metaphire posthuma; assay: Anthelmintic activity against Pheretima posthuma assessed as time taken for parasite death at 0.2% w/v
Procedure, shortened: (§3)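 Earthworms (Pheretima posthuma, spelled Perituma posthuma in text) exposed to test compounds at 0.1, 0.2 and 0.5% w/v. Albendazole served as standard, with an untreated control. Paralysis was recorded as the time until worms became motionless, then time to death was recorded, in minutes. Each value is the mean of three determinations with S.D.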

[9] = system: Metaphire posthuma; assay: Anthelmintic activity against Pheretima posthuma assessed as time taken for complete parasite paralysis at 0.2% w/v; procedure, shortened: as §2
[10] = system: Pseudomonas aeruginosa; assay: Antimicrobial activity against Pseudomonas aeruginosa at 50 ug/ml by agar plate diffusion technique; conditions: read-out: IZ; procedure, shortened: as §1
[11] = system: Candida albicans; assay: Antimicrobial activity against Candida albicans at 100 ug/ml by paper disc method; conditions: read-out: IZ
Procedure, shortened: (§4)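 Paper disc method against A. niger and C. albicans, with compounds at 25, 50 and 100 µg/mL. Amphotericin-B as standard.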

[12] = system: Pseudomonas aeruginosa; assay: Antimicrobial activity against Pseudomonas aeruginosa at 100 ug/ml by agar plate diffusion technique; conditions: read-out: IZ; procedure, shortened: as §1
[13] = Antioxidant activity assessed as hydrogen peroxide scavenging activity after 10 mins
Procedure, shortened: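 H2O2 (20 mM) in PBS pH 7.4. 1 mL of sample or ascorbic acid in methanol (12.5–100 µg/mL) added to 2 mL H2O2 solution. A230 read after 10 min. % inhibition = [1 − (Vt/Vc)] × 100. Triplicate, averaged. IC50 derived from % inhibition across concentrations.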

[14] = system: Escherichia coli; assay: Antimicrobial activity against Escherichia coli at 25 ug/ml by agar plate diffusion technique; conditions: read-out: IZ; procedure, shortened: as §1
[15] = system: Staphylococcus aureus; assay: Antimicrobial activity against Staphylococcus aureus at 100 ug/ml by agar plate diffusion technique; conditions: read-out: IZ; procedure, shortened: as §1
[16] = Antioxidant activity assessed as potassium ferricyanide ion reducing power after 20 mins
Procedure, shortened: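 Oyaizu method. Samples or ascorbic acid in DMF (12.5–100 µg/mL) mixed with 0.2 M phosphate buffer pH 6.6 and 1% potassium ferricyanide, 20 min at 50 °C. 10% TCA added, centrifuged. Supernatant mixed with water and 0.1% FeCl3, read at 700 nm. % = [(Vt/Vc) − 1] × 100. IC50 derived.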

[17] = system: Metaphire posthuma; assay: Anthelmintic activity against Pheretima posthuma assessed as time taken for complete parasite paralysis at 0.1% w/v; procedure, shortened: as §2
[18] = system: Bacillus subtilis; assay: Antimicrobial activity against Bacillus subtilis at 25 ug/ml by agar plate diffusion technique; conditions: read-out: IZ; procedure, shortened: as §1
[19] = system: Staphylococcus aureus; assay: Antimicrobial activity against Staphylococcus aureus at 50 ug/ml by agar plate diffusion technique; conditions: read-out: IZ; procedure, shortened: as §1
[20] = system: Metaphire posthuma; assay: Anthelmintic activity against Pheretima posthuma assessed as time taken for parasite death at 0.1% w/v; procedure, shortened: as §3
[21] = Antioxidant activity assessed as inhibition of lipid peroxidation using egg lecithin liposomes incubated for 1 hr
Procedure, shortened: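 Egg lecithin (3 mg/mL, phosphate buffer pH 7.4) sonicated 10 min to form liposomes. Sample or ascorbic acid (12.5–100 µg/mL) added. Peroxidation induced with FeCl3 and L-ascorbic acid, 1 h at 37 °C. Stopped with HCl/TCA/TBA/BHA, boiled 15 min, centrifuged, supernatant read at 532 nm. Triplicate. % inhibition vs control. IC50 derived.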

[22] = Antiinflammatory activity assessed as inhibition of albumin denaturation at 100 ug/ml by UV-visible spectrophotometry
Procedure, shortened: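 Compounds dissolved in minimal DMF, diluted in PBS pH 7.4 (final DMF <2.5%). 1 mL test solution (100 µg/mL) plus 1 mL 1% albumin in PBS, 15 min at 27 ± 1 °C, then heated 10 min at 60 ± 1 °C. After cooling, turbidity read at 660 nm. % inhibition = [(Vt/Vc) − 1] × 100 against a no-drug control. Triplicate, averaged. Diclofenac standard.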

[23] = system: Escherichia coli; assay: Antimicrobial activity against Escherichia coli at 50 ug/ml by agar plate diffusion technique; conditions: read-out: IZ; procedure, shortened: as §1
[24] = system: Candida albicans; assay: Antimicrobial activity against Candida albicans at 50 ug/ml by paper disc method; conditions: read-out: IZ; procedure, shortened: as §4
[25] = system: Aspergillus niger; assay: Antimicrobial activity against Aspergillus niger at 25 ug/ml by paper disc method; conditions: read-out: IZ; procedure, shortened: as §4
[26] = system: Metaphire posthuma; assay: Anthelmintic activity against Pheretima posthuma assessed as time taken for parasite death at 0.5% w/v; procedure, shortened: as §3
[27] = system: Candida albicans; assay: Antimicrobial activity against Candida albicans at 25 ug/ml by paper disc method; conditions: read-out: IZ; procedure, shortened: as §4
[28] = system: Aspergillus niger; assay: Antimicrobial activity against Aspergillus niger at 100 ug/ml by paper disc method; conditions: read-out: IZ; procedure, shortened: as §4
[29] = system: Aspergillus niger; assay: Antimicrobial activity against Aspergillus niger at 50 ug/ml by paper disc method; conditions: read-out: IZ; procedure, shortened: as §4

## CSc1nc(-c2ccccc2F)c(C#N)c(=O)n1C
[1]
  zone of inhibition at 100 µg/mL: 29.4 mm
[2]
  IC50: 78 µg/mL (≈ 283 µM)
[3]
  zone of inhibition at 25 µg/mL: 9.17 mm
[4]
  zone of inhibition at 25 µg/mL: 12.2 mm
[5]
  Time: 55.17 min
[6]
  zone of inhibition at 100 µg/mL: 14.2 mm
[7]
  zone of inhibition at 50 µg/mL: 20.2 mm
[8]
  Time: 85.73 min
[9]
  Time: 71.4 min
[10]
  zone of inhibition at 50 µg/mL: 10.4 mm
[11]
  zone of inhibition at 100 µg/mL: 16 mm
[12]
  zone of inhibition at 100 µg/mL: 11.8 mm
[13]
  IC50: 63 µg/mL (≈ 229 µM)
[14]
  zone of inhibition at 25 µg/mL: 10.9 mm
[15]
  zone of inhibition at 100 µg/mL: 20.9 mm
[16]
  IC50: 61 µg/mL (≈ 222 µM)
[17]
  Time: 72.34 min
[18]
  zone of inhibition at 25 µg/mL: 16.9 mm
[19]
  zone of inhibition at 50 µg/mL: 15.3 mm
[20]
  Time: 90.4 min
[21]
  IC50: 58 µg/mL (≈ 211 µM)
[22]
  inhibition: 69.3%
[23]
  zone of inhibition at 50 µg/mL: 13.8 mm
[24]
  zone of inhibition at 50 µg/mL: 12.1 mm
[25]
  zone of inhibition at 25 µg/mL: 12.7 mm
[26]
  Time: 69.54 min
[27]
  zone of inhibition at 25 µg/mL: 10.8 mm
[28]
  zone of inhibition at 100 µg/mL: 22.7 mm
[29]
  zone of inhibition at 50 µg/mL: 14.9 mm

## CN[C@@H]1[C@H](O[C@H]2[C@H](O[C@H]3[C@H](O)[C@@H](O)[C@H](N=C(N)N)[C@@H](O)[C@@H]3N=C(N)N)O[C@@H](C)[C@]2(O)C=O)O[C@@H](CO)[C@H](O)[C@H]1O [STREPTOMYCIN]
[1]
  zone of inhibition at 100 µg/mL: 31.8 mm
[3]
  zone of inhibition at 25 µg/mL: 13.4 mm
[4]
  zone of inhibition at 25 µg/mL: 15.4 mm
[6]
  zone of inhibition at 100 µg/mL: 28.7 mm
[7]
  zone of inhibition at 50 µg/mL: 20.2 mm
[10]
  zone of inhibition at 50 µg/mL: 18.7 mm
[12]
  zone of inhibition at 100 µg/mL: 30.3 mm
[14]
  zone of inhibition at 25 µg/mL: 15.8 mm
[15]
  zone of inhibition at 100 µg/mL: 29.5 mm
[18]
  zone of inhibition at 25 µg/mL: 15.1 mm
[19]
  zone of inhibition at 50 µg/mL: 22.4 mm
[23]
  zone of inhibition at 50 µg/mL: 21.1 mm

## CSc1nc(-c2cccs2)c(C#N)c(=O)n1C
[1]
  zone of inhibition at 100 µg/mL: 18.5 mm
[2]
  IC50: 87 µg/mL (≈ 330 µM)
[4]
  zone of inhibition at 25 µg/mL: 6.29 mm
[5]
  Time: 33.35 min
[6]
  zone of inhibition at 100 µg/mL: 8.78 mm
[7]
  zone of inhibition at 50 µg/mL: 12.9 mm
[8]
  Time: 47.82 min
[9]
  Time: 38.48 min
[11]
  zone of inhibition at 100 µg/mL: 21.8 mm
[13]
  IC50: 72 µg/mL (≈ 273 µM)
[14]
  zone of inhibition at 25 µg/mL: 5.86 mm
[15]
  zone of inhibition at 100 µg/mL: 11.1 mm
[16]
  IC50: 71 µg/mL (≈ 270 µM)
[17]
  Time: 39.78 min
[18]
  zone of inhibition at 25 µg/mL: 10.4 mm
[19]
  zone of inhibition at 50 µg/mL: 8.92 mm
[20]
  Time: 45.24 min
[21]
  IC50: 83 µg/mL (≈ 315 µM)
[22]
  inhibition: 62.1%
[23]
  zone of inhibition at 50 µg/mL: 6.29 mm
[24]
  zone of inhibition at 50 µg/mL: 13.8 mm
[25]
  zone of inhibition at 25 µg/mL: 13 mm
[26]
  Time: 42.34 min
[27]
  zone of inhibition at 25 µg/mL: 10.6 mm
[28]
  zone of inhibition at 100 µg/mL: 22.6 mm
[29]
  zone of inhibition at 50 µg/mL: 15.6 mm

## CSc1nc(-c2ccco2)c(C#N)c(=O)n1C
[1]
  zone of inhibition at 100 µg/mL: 15.6 mm
[2]
  IC50: 108 µg/mL (≈ 437 µM)
[4]
  zone of inhibition at 25 µg/mL: 7.06 mm
[5]
  Time: 32.55 min
[6]
  zone of inhibition at 100 µg/mL: 7.82 mm
[7]
  zone of inhibition at 50 µg/mL: 12.2 mm
[8]
  Time: 55.49 min
[9]
  Time: 36.59 min
[11]
  zone of inhibition at 100 µg/mL: 18.4 mm
[13]
  IC50: 79 µg/mL (≈ 319 µM)
[14]
  zone of inhibition at 25 µg/mL: 5.74 mm
[15]
  zone of inhibition at 100 µg/mL: 12.6 mm
[16]
  IC50: 68 µg/mL (≈ 275 µM)
[17]
  Time: 42.68 min
[18]
  zone of inhibition at 25 µg/mL: 11.1 mm
[19]
  zone of inhibition at 50 µg/mL: 9.12 mm
[20]
  Time: 60.18 min
[21]
  IC50: 90 µg/mL (≈ 364 µM)
[22]
  inhibition: 57.2%
[23]
  zone of inhibition at 50 µg/mL: 6.12 mm
[24]
  zone of inhibition at 50 µg/mL: 16.8 mm
[25]
  zone of inhibition at 25 µg/mL: 12.3 mm
[26]
  Time: 53.98 min
[27]
  zone of inhibition at 25 µg/mL: 13 mm
[28]
  zone of inhibition at 100 µg/mL: 23.5 mm
[29]
  zone of inhibition at 50 µg/mL: 15.9 mm
